Measurements gathered from unrelated publications.
Protocols differ between the studies behind these lines.
Observed: cell growth or viability

Structure (SMILES) | cell line | assay | setting | measurement | result
Cc1cccc(/C=C/C(=O)Nc2cc(-c3ccnc(N4CCC(O)CC4)c3)ccn2)c1 | MDA-MB-231 | MTT | 5 µM | inhibition | 75.6%
C=C(C)[C@@H]1CC[C@@H](C)C[C@H]1OCc1ccccc1 | MDA-MB-231 | MTT | 10 µM, 72 h | inhibition | 21.9%
Cc1c(C(=O)O)ccc2c3n(nc12)[C@@H]1[C@H](C3)N(CC2CC2)[C@@]2(C(=O)Nc3cc(Cl)ccc32)[C@H]1c1cccc(Cl)c1F | hTERT-RPE1 | ATP luminescence | 72 h | GI50 | 0.021 µM
COc1ccc(CNC[C@@](C)(O)[C@@H]2CC[C@@H](C)C[C@H]2OCc2ccccc2)cc1 | MDA-MB-231 | MTT | 30 µM, 72 h | inhibition | 83.5%
C=CCNC(=S)NNC(=O)COc1ccc2c(C)c(CC)c(=O)oc2c1C | MDA-MB-231 | MTT | 250 µg/mL | viability | 5.87%
C[C@@H]1CC[C@@H]([C@@](O)(CNCc2ccccc2)COCc2ccc(F)cc2)[C@H](OCc2ccc(F)cc2)C1 | MDA-MB-231 | MTT | 30 µM, 72 h | inhibition | 98.8%
CC(=NNC(=O)COc1ccc2c(C)c(Cc3ccccc3)c(=O)oc2c1C)c1ccc(Br)cc1 | MDA-MB-231 | MTT | 1000 µg/mL | viability | 15.1%
CCC[C@H]1NC(=O)[C@H](Cc2cc(Cl)ccc2-c2cnn(C)c2)N(C)C(=O)[C@H](CC(C)C)NC(=O)[C@@H](N(C)C(=O)[C@H](CCCCN2CCOCC2)NC(=O)[C@@H](c2cccnc2)C2CCCCC2)CCCCNC1=O | NCI-H526 | MTT | 5 days | GI50 | 3.4 µM
C=CC(=O)NC1CCN(c2ncc3ncnc(Nc4ccc(Oc5ccc6c(c5)ncn6C)c(C)c4)c3n2)CC1 | Panc 04.03 | – | – | EC50 | 5.19 µM
CCc1c(C)c2ccc(OCc3nnc(S)n3N)c(C)c2oc1=O | MDA-MB-231 | MTT | 1000 µg/mL | viability | 5.38%
C[C@@H]1CC[C@@H]([C@](C)(O)CNCc2ccccc2F)[C@H](OCc2ccccc2)C1 | MDA-MB-231 | MTT | 30 µM, 72 h | inhibition | 44.1%
O=C(C=Cc1ccccc1)Nc1cc(-c2ccnc(N3CCOCC3)c2)ccn1 | MDA-MB-231 | MTT | 5 µM | inhibition | 78.3%
CCCN1C(=O)[C@H](CC(C)C)NC(=O)[C@@H](N(C)C(=O)[C@H](CC2CCC2)NC(=O)[C@@H]2C[C@@H](F)CN2C(=O)[C@@](C)(O)C(F)(F)F)CCCCNC(=O)C2(CC2)NC(=O)[C@@H]1Cc1cc(Cl)ccc1Cl | NCI-H526 | MTT | 5 days | GI50 | 0.041 µM
CCNC(=S)NNC(=O)COc1ccc2c(C)c(CC)c(=O)oc2c1C | MDA-MB-231 | MTT | 125 µg/mL | viability | 45%
COc1cccc(CNC[C@@](C)(O)[C@@H]2CC[C@@H](C)C[C@H]2OCc2ccccc2)c1 | MDA-MB-231 | MTT | 30 µM, 72 h | inhibition | 95.3%
